Measured values as given in the array DNA melting data of Ke et al. (doi:10.1101/2024.01.08.574731).

Experiments:
[1] = folding enthalpy; higher = less favourable; fluorescence melt of hairpins on a sequencing array, two-state fit; details: sodium 0.088 M
Summary of the method: (§1)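 Folding enthalpy and melting temperature were estimated with bootstrapped two-state fits and combined across four replicates by inverse-variance weighting, with fitted temperatures raised by 9.35 °C to match UV melts. The data were Cy3 fluorescence of library hairpins, with annealed Cy3 and quencher oligos, on a sequenced MiSeq flow cell in 50 mM Na-HEPES pH 8.0, 25 mM NaCl, imaged in 2.5 °C steps up to 60 °C and normalised to pre-quench Cy3 and control constructs.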

[2] = melting temperature; fluorescence melt of hairpins on a sequencing array, two-state fit, raised by 9.35 °C to match UV melts; details: sodium 0.088 M
Summary of the method: as §1

| Sequence | folding enthalpy [1] | Tm [2] |
| --- | --- | --- |
| GCGTAGGGAAACCTGTGC ((..(((....)))..)) | -14.2 kcal/mol | 37.4 °C |
| GCGTAGTACGC ((((...)))) | -20.8 kcal/mol | 53.1 °C |
| GCGTAGTGACGC ((((....)))) | -15.4 kcal/mol | 53.7 °C |
| GCGTATAGACGC ((((....)))) | -24.6 kcal/mol | 50.3 °C |
| GCGTATCGAAAGATCCGC (((.(((....))).))) | -38.1 kcal/mol | 50.2 °C |
| GCGTATGGAAACGTACGC (((((.(....).))))) | -48 kcal/mol | 54.7 °C |
| GCGTCAACACGC ((((....)))) | -21.8 kcal/mol | 48.5 °C |
| GCGTCACGAAAGTGCCGC (((.(((....))).))) | -46.1 kcal/mol | 59.6 °C |
| GCGTCAGGAAACTGATGC ((.((((....)))).)) | -43.6 kcal/mol | 54.5 °C |
| GCGTCCCGAAAGGGTCGC (((.(((....))).))) | -36.9 kcal/mol | 67.8 °C |
| GCGTCCGAAAGGAATCGC ((((((....)))..))) | -22.6 kcal/mol | 47.8 °C |
| GCGTCCGCGAAAGCGCGC (((..(((....)))))) | -16.9 kcal/mol | 53.5 °C |
| GCGTCCGGAAACAGACGC (((((.(....).))))) | -36.1 kcal/mol | 54 °C |
| GCGTCCTCACGC ((((....)))) | -24.3 kcal/mol | 50.9 °C |
| GCGTCCTGACGC ((((....)))) | -35.1 kcal/mol | 59.9 °C |
| GCGTCGCGAAAGCAAGGC ((.(.((....)).).)) | -17.1 kcal/mol | 43.8 °C |
| GCGTCGCGAAAGCACCGC (((..((....))..))) | -20.8 kcal/mol | 53.9 °C |
| GCGTCGCGAAAGCATCGC (((..((....))..))) | -17.9 kcal/mol | 53.8 °C |
| GCGTCGCGAAAGCCAAGC ((.(.((....)).).)) | -20.1 kcal/mol | 48.1 °C |
| GCGTCGCGAAAGCGCGGC ((..(((....)))..)) | -12.6 kcal/mol | 61.1 °C |
| GCGTCGCGAAAGCGTAGC ((..(((....)))..)) | -20.8 kcal/mol | 58.6 °C |
| GCGTCGGAACGC ((((....)))) | -16.8 kcal/mol | 52 °C |
| GCGTCGGACGC ((((...)))) | -24.1 kcal/mol | 51.7 °C |
| GCGTCGGCACGC ((((....)))) | -10.7 kcal/mol | 56.4 °C |

| Sequence | folding enthalpy [1] | Tm [2] |
| --- | --- | --- |
| GCGTCGGGAAACCGATGC ((.((((....)))).)) | -34 kcal/mol | 65 °C |
| GCGTCGGGAAACTGACGC (((((.(....).))))) | -49.8 kcal/mol | 65.3 °C |
| GCGTCGTCACGC ((((....)))) | -22.4 kcal/mol | 51.8 °C |
| GCGTCTACACGC ((((....)))) | -25.9 kcal/mol | 51.4 °C |
| GCGTCTATACGC ((((....)))) | -25 kcal/mol | 54.6 °C |
| GCGTCTGCGAAAGCACGC (((..(((....)))))) | -18.5 kcal/mol | 52.3 °C |
| GCGTCTGGAAACAGACAC (.(((((....))))).) | -12.8 kcal/mol | 42.7 °C |
| GCGTCTGGAAACGGATGC ((.((.(....).)).)) | -35.5 kcal/mol | 44.4 °C |
| GCGTCTTCACGC ((((....)))) | -26.9 kcal/mol | 51.4 °C |
| GCGTCTTTACGC ((((....)))) | -27.9 kcal/mol | 53.2 °C |
| GCGTGAAAACGC ((((....)))) | -32.6 kcal/mol | 58.5 °C |
| GCGTGACACGC ((((...)))) | -22.1 kcal/mol | 56.8 °C |
| GCGTGACTACGC ((((....)))) | -27.2 kcal/mol | 59.4 °C |
| GCGTGAGGAAACTCATGC ((.((((....)))).)) | -35.8 kcal/mol | 53.4 °C |
| GCGTGAGGAAACTCGTGC ((..(((....)))..)) | -28.7 kcal/mol | 38.9 °C |
| GCGTGAGGAAACTTGCGC (((..((....))..))) | -30.9 kcal/mol | 48.3 °C |
| GCGTGCACGAAAGTGCGC (((..(((....)))))) | -9.64 kcal/mol | 51.9 °C |
| GCGTGCGAAAGCACTCGC ((((((....)))..))) | -12.4 kcal/mol | 51.5 °C |
| GCGTGCGAAAGCAGTCGC ((((((....)))..))) | -20.1 kcal/mol | 53 °C |
| GCGTGCGACGC ((((...)))) | -13.9 kcal/mol | 61 °C |
| GCGTGCTGACGC ((((....)))) | -18.1 kcal/mol | 58.2 °C |
| GCGTGGAAACGC ((((....)))) | -30.1 kcal/mol | 58.8 °C |
| GCGTGGACACGC ((((....)))) | -25.5 kcal/mol | 62 °C |
| GCGTGGCGAAAGCCCCGC (((.(((....))).))) | -29.3 kcal/mol | 67.6 °C |

| Sequence | folding enthalpy [1] | Tm [2] |
| --- | --- | --- |
| GCGTGGCGAAAGCCGGGC ((..(((....)))..)) | -27 kcal/mol | 64.7 °C |
| GCGTGGCGAAAGCCTAGC ((..(((....)))..)) | -20.2 kcal/mol | 59.5 °C |
| GCGTGGCGAAAGCGCCGC (((..((....))..))) | -19.1 kcal/mol | 56.2 °C |
| GCGTGGCGAAAGCTAGGC ((.(.((....)).).)) | -20.4 kcal/mol | 52 °C |
| GCGTGGGAACGC ((((....)))) | -20.4 kcal/mol | 66.7 °C |
| GCGTGGGCACGC ((((....)))) | -24.7 kcal/mol | 57.3 °C |
| GCGTGTACGAAAGTACGC (((..(((....)))))) | -15 kcal/mol | 53.1 °C |
| GCGTGTCCGAAAGGACGC (((..(((....)))))) | -9.9 kcal/mol | 50.1 °C |
| GCGTGTGGAAACACACAC (.(((((....))))).) | -13.7 kcal/mol | 44.4 °C |
| GCGTGTGGAAACATACGC ((((.((....)).)))) | -39 kcal/mol | 58.8 °C |
| GCGTGTGGACGC ((((....)))) | -13.9 kcal/mol | 53.9 °C |
| GCGTTAACACGC ((((....)))) | -20.1 kcal/mol | 49.1 °C |
| GCGTTACCGAAAGGTCGC (((..(((....)))))) | -25.3 kcal/mol | 51.1 °C |
| GCGTTAGGAAACTAACAC (.(((((....))))).) | -16.2 kcal/mol | 35.9 °C |
| GCGTTAGGACGC ((((....)))) | -25.4 kcal/mol | 52.9 °C |
| GCGTTCACGAAAGTGCGC (((..(((....)))))) | -19.2 kcal/mol | 51.4 °C |
| GCGTTCGAAAGAAGACGC ((((((....)))..))) | -31.8 kcal/mol | 46.9 °C |
| GCGTTCGAAAGAAGCCGC ((((((....)))..))) | -22.7 kcal/mol | 35.9 °C |
| GCGTTCGAAAGAAGCGC ((((((....))).))) | -28.8 kcal/mol | 52.5 °C |
| GCGTTCGGAAACGAACAC (.(((((....))))).) | -13.7 kcal/mol | 45.5 °C |
| GCGTTCGTACGC ((((....)))) | -22.1 kcal/mol | 58.3 °C |
| GCGTTCTACGC ((((...)))) | -22.5 kcal/mol | 58.2 °C |
| GCGTTCTCGAAAGAGCGC (((..(((....)))))) | -34.3 kcal/mol | 51.1 °C |
| GCGTTCTTACGC ((((....)))) | -27 kcal/mol | 52.8 °C |

| Sequence | folding enthalpy [1] | Tm [2] |
| --- | --- | --- |
| GCGTTGCGAAAGCGAAGC ((.(.((....)).).)) | -20.4 kcal/mol | 54 °C |
| GCGTTGGCACGC ((((....)))) | -17.2 kcal/mol | 50 °C |
| GCGTTGGGAAACCAACAC (.(((((....))))).) | -14.4 kcal/mol | 42.5 °C |
| GCGTTGGGAAACTAGCGC (((.(.(....).).))) | -35.9 kcal/mol | 47.9 °C |
| GCGTTGGGACGC ((((....)))) | -24.9 kcal/mol | 55.2 °C |
| GCGTTTATACGC ((((....)))) | -27.7 kcal/mol | 55.7 °C |
| GCGTTTCGAAAGAAGCGC (((.(((....))).))) | -37.9 kcal/mol | 63.1 °C |
| GCGTTTCTACGC ((((....)))) | -23.3 kcal/mol | 53.8 °C |
| GCGTTTGAAAAAACGC ((((((....)))))) | -32.1 kcal/mol | 65.9 °C |
| GCGTTTGACGC ((((...)))) | -18.3 kcal/mol | 57.1 °C |
| GCGTTTGGAAACAGATGC ((.(.((....)).).)) | -17.6 kcal/mol | 30.1 °C |
| GCGTTTGGAAACGAATGC ((.((.(....).)).)) | -25.5 kcal/mol | 36 °C |
| GCGTTTTCACGC ((((....)))) | -24.6 kcal/mol | 54.2 °C |
| GCGTTTTTACGC ((((....)))) | -26.9 kcal/mol | 55.2 °C |
| GCTAAACGAAAGTTCAGC (((.(((....))).))) | -28.7 kcal/mol | 41.4 °C |
| GCTAAAGGAAACCTTAGC (((((.(....).))))) | -25.8 kcal/mol | 37.1 °C |
| GCTAAAGGAAACTTTAGC (((((((....))))))) | -37.4 kcal/mol | 53.7 °C |
| GCTAACGAAAGTTAGC ((((((....)))))) | -35.1 kcal/mol | 66.8 °C |
| GCTAACGAAAGTTCTAGC ((((((....)))..))) | -11.4 kcal/mol | 28.8 °C |
| GCTAACGAAAGTTTAAGC ((((((....)))..))) | -19 kcal/mol | 35.5 °C |
| GCTAACGAAAGTTTAGC ((((((....))).))) | -24.2 kcal/mol | 46.9 °C |
| GCTAACGGAAACATTAGC (((((.(....).))))) | -23.1 kcal/mol | 32.9 °C |
| GCTAAGCGAAAGCATGGC ((.(.((....)).).)) | -20.1 kcal/mol | 39.7 °C |
| GCTAAGCGAAAGCCTCGC ((.(.((....)).).)) | -10.7 kcal/mol | 29 °C |
